The values below come from article PMC7323501 (Inorganic chemistry, 2019).

Series [1] in a line: CCA assay: copper/ascorbate redox cycling, hydroxyl radical production. The conditions noted are these: 1 equiv (10 μM) vs copper(II) 10 μM, ascorbate 300 μM, CCA 100 μM, pH 7.4. The essentials: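 Cu(II)/ascorbate hydroxyl-radical model in PBS (pH 7.4) with Desferal (1 μM); CuSO4 in water. Addition order is buffer, CCA (100 μM), Desferal, test compound (0.5 equiv = 5 μM or 1 equiv = 10 μM), Cu(II) (10 μM), then ascorbate (300 μM). The read-out is 7-hydroxy-CCA fluorescence (λex 395 nm, λem 450 nm). Triplicate.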

Series [2] is described as follows: DPPH radical scavenging assay. The conditions noted are these: 1–1500 μM, MeOH, 30 min, n = 3. The essentials:
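Test compound stocks (5 mM, MeOH) were diluted and mixed 1:1 with DPPH stock (150 μM in MeOH), giving final compound 1–1500 μM. Plates were incubated 30 min in the dark at room temperature and read at 516 nm. BHT served as reference antioxidant, and DPPH plus MeOH as the control. Each concentration was run in triplicate, with results normalised to control as % DPPH quenched.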
(In general: Loss of DPPH colour is used to gauge radical scavenging.)

For series [3] the following is noted: cited from earlier work.
For series [4] the following is noted: previously shown; cited from earlier work.
Series [5] deals with Nrf2. Description: Nrf2 expression by Western blot in HT-22 cells. The conditions noted are these: HT-22, 1 μM, 24 h. Format: cell-based, mouse. (In general: A western blot detects proteins with antibodies after separation by electrophoresis.)
For series [6], the system named is Nrf2 pathway. The conditions noted are these: human blood–brain barrier CMEC/D3 cells; cited from earlier work.
For series [7], the system named is HT-22 cells. Description: Cytoprotection against H2O2 in HT-22 cells, WST-8 assay. Format: cell-based, mouse. The conditions noted are these: then 600 μM H2O2 4 h. The essentials:
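HT-22 cells were pretreated with or without test compound (0.1–100 μM) for 24 h, then exposed to 600 μM H2O2 for 4 h. Viability was read by WST-8 reduction (2 h incubation, A450). Values are mean ± SD, n = 6, and significance was tested against the H2O2-only group.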
On the technique in general: Tetrazolium assays rely on reduction of a dye to a coloured formazan, in cell work by metabolically active cells.

Series [8] in a line: ABTS radical reactivity.

Molecules are shown by their SMILES. Read-outs that look alike come from different tables or passages of the source.

As to `CCN(CC)Cc1cccc(CN(CC)CC)n1` [2,6-bis[(diethylamino)methyl]pyridine], the “inhibition of CCA conversion to fluorescent hydroxy-CCA” value in series [1] was “failed to give any indication of the prevention of copper redox cycling”.

Take `Cc1cc(C(C)(C)C)c(O)c(C(C)(C)C)c1` [BHT, 2,6-Di-tert-butyl-4-methylphenol, reference compound]: the “DPPH^• radical scavenging response” value in series [2] is on record as “rapid decrease in the DPPH^• absorbance band”.

Take `c1cc2nc(c1)CNCCNCCNC2` [L1]: in series [3] (I = 0.15 M NaCl, T = 298 K), the “log K1^H” value is 11.37, the “log K2^H” value is 8.22, the “log K3^H” value is listed as 1.61 and the pI is recorded as above 11.37. Moreover, the “DPPH^• radical scavenging activity” value in series [4] is on record as “lack of radical scavenging activity”.

In the case of `Oc1cc2nc(c1)CNCCNCCNC2` [L2], the “expression level of Nrf2” value in series [5] is “significantly increase the expression level of Nrf2”. In series [3] (I = 0.15 M NaCl, T = 298 K), the “log K1^H” value was 11.56, the “log K2^H” value is 9.05, the “log K3^H” value is on record as 5.45 and the “log K4^H” value is reported as 1.68. In addition, the pI in series [3] (I = 0.15 M NaCl, T = 298 K) is recorded as 10.31. For the same compound, the “DPPH^• radical scavenging response” value in series [2] is reported as “strong response”. Also, the Nrf2 pathway activation result in series [6] was “could activate the Nrf2 pathway”. Moreover, the “cell viability after H2O2” value in series [7] (HT-22, 1 μM pretreatment 24 h, mean ± SD, n = 6) was 70.1 ± 9.8%. The “cell viability after H2O2” value in series [7] (HT-22, 0.1, 10 and 100 μM pretreatment 24 h) was “did not improve the cell viability”. Further, the “reactivity with ABTS” value in series [8] is on record as “little to no reactivity”.

For the compound `C1CNCCNCCNCCN1` [cyclen, reference compound], in series [3] (I = 0.15 M NaClO4), the “log K1^H” value was 10.66, the “log K2^H” value is given as 9.69, the “log K3^H” value was 1.41 and the pI was above 10.66.
